Results reported in ChEMBL document CHEMBL4513216, “Probing the Open Global Health Chemical Diversity Library for Multistage-Active Starting Points for Next-Generation Antimalarials” (ACS Infect Dis, 2020).

Experiment: Toxicity liver stage against HepG2, at 10uM
Assay type: cell-based
Parameters: test concentration 10 uM, cell line HepG2-A16-CD81EGFP
Details: human, HepG2-A16-CD81EGFP cells; read-out: INHIBITION
Method in brief: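 Uninfected HepG2-A16-CD81EGFP cells, 3 × 10^3 per well, 1536-well, plated on prespotted compound at 10 μM final, parasite-free screening media added to match infected plates; puromycin 10 μM positive, DMSO 0.5% negative; run in parallel with 48 h PbLuc assay at 37 °C, 5% CO2; viability by CellTiter-Glo luminescence, normalized to controls.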

Row | SMILES | cytotoxicity at 10 µM [%]
1 | Cc1n[nH]c(C)c1NC(=O)NCc1cc[nH]n1 | -5.18
2 | O=C(NCCCn1cncn1)c1ccc(-c2ccccc2)[nH]c1=O | -4.86
3 | CC(NCc1ccccc1Br)c1ccc2[nH]c(=O)[nH]c2c1 (stereo not given) | -6.12
4 | O=C(NCCNc1ccc(C(F)(F)F)cn1)c1ccoc1 | -2
5 | Cc1cc(C)nc(N2CCC(Cn3cc(C(N)=O)cn3)CC2)n1 | 3.65
6 | O=C1N(Cc2cccnc2)C[C@H]2CN(S(=O)(=O)c3ccccc3)CCN12 | 1.08
7 | O=C(NCCc1nnc2n1CCC2)NCC1(c2ccc(F)cc2)CC1 | -2.23
8 | CO[C@@H]1CCN(C(=O)Cc2ccc(F)cc2)[C@@H]1Cc1cccnc1 | 10.1
9 | CN1C[C@H](O)[C@]2(CCN(Cc3ccc(OC(F)(F)F)cc3)C2)S1(=O)=O | -5.57
10 | CC(C)Cc1noc(C2CCN(C(=O)c3cccs3)CC2)n1 | 9.81
11 | O=C(CS(=O)(=O)Cc1ccc(Br)cc1F)Nc1cn[nH]c1 | -9.2
12 | O=c1c(NCCNCCO)c(N2CCN(c3ccccc3)CC2)c1=O | -7.76
13 | Cc1nc([C@@H]2C[C@@H]3CCN(C(=O)c4ccsc4)C[C@H]3O2)no1 | -8.44
14 | CCc1nc(C(=O)N2CCN(C)CC2)nn1-c1ccccc1Cl | 2.1
15 | COc1ccc(CN2C[C@H]3CC[C@@H](C2)N(Cc2snnc2C)C3)cc1 | -21.7
16 | Cc1cnn(CCC(=O)N2CCCC(c3noc(C)n3)C2)c1 (stereo not given) | -3.98
17 | Cn1nnnc1SCC1Cc2ccccc2O1 (stereo not given) | 14.9
18 | Cc1nc(N2CCOCC2)nc(C)c1NC(=O)c1ccco1 | 1.9
19 | CC(C)CN1CCCn2nc(CNC(=O)CCN)cc2C1 | -20.5
20 | Cc1n[nH]c(C)c1CNC(=O)c1cn(CCC2CCCCN2)nn1 (stereo not given) | 1.61
21 | COc1c(C)cnc(CN2CCn3c(C)nnc3C2)c1C | -4.97
22 | Cc1ccc(NCCCNC(=O)NCC2CCS(=O)(=O)C2)nc1 (stereo not given) | 17.2
23 | O=S(=O)(NCCN1CCCCC1Cn1cncn1)c1ccccc1 (stereo not given) | -9.12
24 | Cc1cccc(NC(=O)C(C)Oc2ccc3c(c2)OCO3)n1 (stereo not given) | -9.25
25 | Cc1cc(CNC(=O)Cc2cccs2)ccc1S(C)(=O)=O | -2.74
26 | Cc1nnc2n1CCN(Cc1csc(Cc3ccccc3)n1)C2 | -9.41
27 | CC(=O)N1[C@H](Cn2cncn2)C[C@@H]2CN(S(C)(=O)=O)CC[C@@H]21 | -10.9
28 | Cc1cc(CN2CCC(CNS(=O)(=O)c3c(C)noc3C)CC2)c(C)o1 | 5.81

Row | SMILES | cytotoxicity at 10 µM [%]
29 | COCCn1nc(C(=O)N2CCCC2c2cccc(F)c2)ccc1=O (stereo not given) | -5.5
30 | Cc1cc(-c2cnc(C)nc2CN(C)C(=O)c2cc(C3CC3)on2)on1 | -20
31 | O=C(c1ccc(F)cc1F)N1CC[C@H](O)[C@@H](N2CCOCC2)CC1 | 2.62
32 | Cc1cc(NCCO)nc(N2CCN(C)CC2)c1C#N | -17.4
33 | O=C(CCCNC(=O)Nc1ccc(F)cc1)Nc1cn[nH]c1 | 9.37
34 | COc1ccc(NC2(C(=O)N3CCn4cncc4C3)CCCC2)cc1 | 7.42
35 | O=C(NCCC1CN(Cc2cccnc2)CCO1)c1ccsc1 (stereo not given) | -8.03
36 | Cc1cncnc1C1CCN(C(=O)CN(C)C)CC1 | -7.91
37 | COCC1CN(Cc2ccc(F)cc2)Cc2nnn(CC3CC3)c21 (stereo not given) | 3.4
38 | CCCn1nc2c(cc1=O)CN(Cc1nc(-c3ccoc3)no1)CC2 | 8.64
39 | CN(C)c1nc2c(c(NCc3cc(O)ncn3)n1)CCCC2 | -12.4
40 | COc1ccc(Br)c(C(=O)N2CCCC(c3nc(C)no3)C2)c1 (stereo not given) | 7.08
41 | O=C(COc1ccccc1F)NCC(O)(c1ccccc1)C1CC1 (stereo not given) | -3.68
42 | CN(CC(=O)N1CCc2[nH]c3ccccc3c2C1)CC1OCCO1 | -1.63
43 | CS(=O)(=O)Cc1cccc(C(=O)N2CCCC(n3cccn3)C2)c1 (stereo not given) | 5.05
44 | CC(C)(C)OC(=O)NC(C)(C)c1noc(CN2CCCCC2)n1 | 7.57
45 | CSc1nc2ccsc2c(=O)n1CC(=O)N(C)c1ccccc1 | -5.57
46 | O=C(C1CCOCC1)N1CCc2onc(COc3cccnc3)c2C1 | -69.6
47 | Cc1cnc(CN2CCN(c3nc(C)cs3)C(C)C2)cn1 (stereo not given) | 2.74
48 | Cc1ccc(CNC(=O)C2CCNC(=O)C2)c(OCCC(C)C)c1 (stereo not given) | 20.4
49 | Cc1cccc(CO[C@@H]2C[C@H]3CN(C(=O)c4cnccn4)CCN3C2)n1 | -1.79
50 | O=C1CCC2(CCN(CC[C@H](O)c3ccccc3)CC2)CN1CCO | -4
51 | CCN(CC1CCOC1)C(=O)Nc1ccc(N2CCCCC2)nc1 (stereo not given) | -6.45
52 | Cc1nc(O)cc(C2CCN(Cc3cccc(F)c3F)C2)n1 (stereo not given) | -1.19
53 | Cc1ccoc1C(=O)N1CC(C(=O)N2CCOCC2)C2(CCOCC2)C1 (stereo not given) | -1.2
54 | Cc1nc(C(C)(C)NC(=O)Nc2cccc(C#N)c2)no1 | -7.79
55 | COCCN1C[C@H]2[C@@H](C1)N(C(=O)CCc1ccccc1)CC[C@H]2OC | 4.78
